# According to ChEMBL document CHEMBL1126279, “Antiallergic and cytoprotective activity of new N-phenylbenzamido acid derivatives” (1992):
# Calls of active or inactive are those of the source. The calls are words filed in the database; no cut-off is given here.
# Columns and labels:
# Rattus norvegicus [1] = experiment: Cytoprotective activity against ethanol-induced gastric lesions in male conscious rats; type: functional; details: Stomach, read-out: ID50 (the source's name)
# Summary of the method: (§1)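 Male rats (140–160 g) were fasted 24 h with water allowed. Lesions were induced by 1.5 mL oral absolute ethanol. Drugs were given iv (5 mL/kg) as sodium salt in saline, 15 min before. Stomachs were scored blind at 1 h for necrotic lesion length categories and counts (lesion index). Each agent was given at ≥3 doses, groups of five. % effect vs control was computed, and ID50 came from log-dose regression.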
# Rattus norvegicus [2] = experiment: Antiallergic activity against rat passive cutaneous anaphylaxis (PCA) reaction induced by 25 mg/kg of ovalbumin given iv (bolus).; type: functional; details: read-out: ID50 (the source's name)
# Rattus norvegicus [3] = experiment: Cytoprotective activity against ethanol-induced gastric lesions in male conscious rats; Inactive.; type: functional, organism-based; details: Stomach; summary of the method: as §1
# Rattus norvegicus [4] = organism: Rattus norvegicus; experiment: Inhibition of rat passive cutaneous anaphylaxis reaction; Inactive.; type: functional, organism-based
# Summary of the method: (§2)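 IgE antiserum was raised in male Sprague-Dawley rats by im ovalbumin (25 mg) in Bordetella pertussis suspension, and sera were pooled 14 days later. Naive young rats received 0.05 mL antiserum intradermally at two back sites. After 24 h they were challenged iv with saline containing egg albumin plus Evans blue and killed 30 min later to measure wheal axes. Compounds were given as sodium salt in saline, im, 15 min pre-challenge, at ≥3 doses (n ≥ 15). ID50 was derived by log-dose regression with p = 0.05 fiducial limits.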
# Rattus norvegicus [5] = organism: Rattus norvegicus; experiment: Compound was evaluated for antiallergic activity against rat passive cutaneous anaphylaxis (PCA); type: functional; details: read-out: ID50 (the source's name); summary of the method: as §2
# Rattus norvegicus [6] = experiment: Antiallergic activity against rat passive cutaneous anaphylaxis (PCA) reaction induced by 25 mg/kg of ovalbumin given iv(bolus); type: functional; details: read-out: ID50 (the source's name)
# Rattus norvegicus [7] = experiment: Compound was evaluated for cytoprotective activity against glucose-induced gastric lesions in male conscious rats; type: functional; details: Stomach, read-out: ID50 (the source's name)
# Summary of the method: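 Male rats (180–200 g) were fasted 24 h, then fed solely an aqueous glucose liquid meal. Drugs were given sc twice daily for 9 days. Lesions were scored by number of necrotic lesions and extent of impaired rumen area, and % effect vs control was calculated. Agents were given at four dose levels in groups of five in duplicate, or in duplicate at 100 mg/kg.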
# Rattus norvegicus [8] = experiment: Compound was evaluated for cytoprotective activity against sodium chloride-induced gastric lesions in male conscious rats; type: functional; details: Stomach, read-out: ID50 (the source's name)
# Summary of the method: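 Male rats (140–160 g) were fasted 24 h. Lesions were induced by oral 1.5 mL/animal 25% (w/v) NaCl. Drugs were given iv (5 mL/kg) 15 min before. Stomachs were scored blind at 1 h by lesion index, and % effect vs control was calculated. Some agents were given at five dose levels in groups of five; others in duplicate at 30 and 100 mg/kg. ID50 came from log-dose regression.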
# Rattus norvegicus [9] = experiment: Compound was evaluated for cytoprotective activity against acetic acid-induced gastric lesions in male conscious rats; type: functional; details: Stomach, read-out: ID50 (the source's name)
# Summary of the method: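 Under ether anesthesia, 50 µL of 30% acetic acid was injected into the gastric submucosa of fasted male rats (140–160 g). Drugs were given im at −0.5, 4 and 21 h. […] Agents were given at five dose levels in groups of five, or in duplicate at 100 mg/kg.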
Structure (SMILES),ED50 (Rattus norvegicus [1]),ED50 (Rattus norvegicus [2]),ID50 (Rattus norvegicus [3]),ID50 (Rattus norvegicus [4]),also measured
O=C([O-])c1cc(=O)c2c(OCC(O)COc3cccc4oc(C(=O)[O-])cc(=O)c34)cccc2o1.[Na+].[Na+] [CROMOLYN SODIUM],50.8 mg/kg,1.5 mg/kg,,,
O=C(Nc1cccc(-c2nn[nH]n2)c1)c1ccc(-c2nn[nH]n2)cc1,1.1 mg/kg,0.03 mg/kg,,,
O=C(O)c1cc(NC(=O)c2ccc(O)c(O)c2)cc(C(=O)O)c1,,,inactive,inactive,
O=C(O)c1cc(NC(=O)c2ccccc2)cc(C(=O)O)c1,,,inactive,inactive,
COc1ccc(C(=O)Nc2cc(C(=O)O)cc(C(=O)O)c2)cc1OC,116 mg/kg,,,inactive,
CCCc1ccc(C(=O)Nc2cc(C(=O)O)cc(C(=O)O)c2)cc1,94.2 mg/kg,,,,ED50 (Rattus norvegicus [5]): 6.7 mg/kg
O=C(Nc1ccc(C(=O)O)c(C(=O)O)c1)c1ccc([N+](=O)[O-])cc1,,13.2 mg/kg,inactive,,
O=C(O)c1ccc(NC(=O)c2ccc(-c3nn[nH]n3)cc2)cc1,3.5 mg/kg,2.3 mg/kg,,,
O=C(O)c1ccc(C(=O)O)c(NC(=O)c2ccc(-c3nn[nH]n3)cc2)c1,31.1 mg/kg,1.2 mg/kg,,,
O=C(O)c1cc(NC(=O)c2ccc(O)cc2)cc(C(=O)O)c1,,,inactive,inactive,
O=C(Nc1ccccc1)c1ccc(-c2nn[nH]n2)cc1,40 mg/kg,8.4 mg/kg,,,
N#Cc1ccc(C(=O)Nc2cccc(-c3nn[nH]n3)c2)cc1,21.4 mg/kg,,,inactive,
N#Cc1ccc(C(=O)Nc2cc(CO)cc(C(=O)O)c2)cc1,,,inactive,inactive,
CN(C(=O)c1ccc(-c2nn[nH]n2)cc1)c1ccc(-c2nn[nH]n2)cc1,60 mg/kg,3.8 mg/kg,,,
COc1cc(C(=O)Nc2cc(C(=O)O)cc(C(=O)O)c2)cc(OC)c1OC,,,inactive,inactive,
N#Cc1ccc(C(=O)Nc2cccc(C(=O)O)c2)cc1,,,inactive,inactive,
N#Cc1ccc(NC(=O)c2ccc(-c3nn[nH]n3)cc2)cc1,19.7 mg/kg,1.2 mg/kg,,,
O=C(O)c1cc(NC(=O)c2ccc(Cl)cc2)cc(C(=O)O)c1,97.3 mg/kg,,,inactive,
O=C(O)c1ccc(NC(=O)c2ccc(C(=O)O)cc2)cc1,54.3 mg/kg,25.4 mg/kg,,,
N#Cc1ccc(NC(=O)c2ccc(C(=O)O)cc2)cc1,,,inactive,inactive,
O=C(O)c1cc(NC(=O)c2ccc(Cl)cc2Cl)cc(C(=O)O)c1,103 mg/kg,,,inactive,
CCCCc1ccc(C(=O)Nc2cc(C(=O)O)cc(C(=O)O)c2)cc1,91.9 mg/kg,12.3 mg/kg,,,
O=C(O)c1ccc(NC(=O)c2ccc([N+](=O)[O-])cc2)cc1,,,inactive,inactive,
CCCOc1ccc(C(=O)Nc2cc(C(=O)O)cc(C(=O)O)c2)cc1,78 mg/kg,,,inactive,
N#Cc1ccc(C(=O)Nc2ccc(C(=O)O)cc2C(=O)O)cc1,66.3 mg/kg,19.5 mg/kg,,,
N#Cc1ccc(C(=O)Nc2ccc(C(=O)O)cc2)cc1,,,inactive,inactive,

Structure (SMILES),ED50 (Rattus norvegicus [1]),ED50 (Rattus norvegicus [2]),ID50 (Rattus norvegicus [3]),ID50 (Rattus norvegicus [4]),also measured
CCCc1c2oc(C(=O)O)cc(=O)c2cc2c(=O)cc(C(=O)O)n(CC)c12 [NEDOCROMIL],,1.3 mg/kg,inactive,,
N#Cc1cccc(C(=O)Nc2cc(C(=O)O)cc(C(=O)O)c2)c1,140 mg/kg,5 mg/kg,,,
N#Cc1ccc(C(=O)Nc2ccc(C(=O)O)c(C(=O)O)c2)cc1,,10.1 mg/kg,inactive,,
O=C(Nc1ccccc1-c1nn[nH]n1)c1cccc(-c2nn[nH]n2)c1,9.7 mg/kg,,,,ED50 (Rattus norvegicus [6]): 1.4 mg/kg
O=C(Nc1ccccc1-c1nn[nH]n1)c1ccc(-c2nn[nH]n2)cc1,6.1 mg/kg,1.5 mg/kg,,,
O=C(O)c1cc(NC(=O)c2ccc(-c3nn[nH]n3)cc2)cc(C(=O)O)c1,8.2 mg/kg,1.2 mg/kg,,,
N#Cc1ccc(C(=O)Nc2ccc(-c3nn[nH]n3)cc2)cc1,54.4 mg/kg,2.4 mg/kg,,,
COc1cc(OC)cc(C(=O)Nc2cc(C(=O)O)cc(C(=O)O)c2)c1,108 mg/kg,,,inactive,
N#Cc1ccc(C(=O)Nc2cc(C(=O)O)cc(C(=O)O)c2)cc1,32.1 mg/kg,1.7 mg/kg,,,
O=C(Nc1ccc(-c2nn[nH]n2)cc1)c1cccc(-c2nn[nH]n2)c1,0.6 mg/kg,0.05 mg/kg,,,
Cc1ccc(C(=O)Nc2cc(C(=O)O)cc(C(=O)O)c2)cc1,,,inactive,inactive,
COc1ccc(/C=C/C(=O)Nc2ccccc2C(=O)O)cc1OC [TRANILAST],,3.6 mg/kg,inactive,,
O=C(Nc1ccccc1)c1cccc(-c2nn[nH]n2)c1,38.1 mg/kg,4.5 mg/kg,,,
NC(=O)c1ccc(NC(=O)c2ccc(-c3nn[nH]n3)cc2)cc1,33 mg/kg,2 mg/kg,,,
COc1ccc(C(=O)Nc2cc(C(=O)O)cc(C(=O)O)c2)cc1,,,inactive,inactive,
O=C(O)c1cc(NC(=O)c2ccc([N+](=O)[O-])cc2)cc(C(=O)O)c1,61.1 mg/kg,9.8 mg/kg,,,
O=C(Nc1ccc(-c2nnn[nH]2)cc1)c1ccc(-c2nnn[nH]2)cc1 [ANDOLAST],2.5 mg/kg,,,,ED50 (Rattus norvegicus [6]): 0.09 mg/kg; ED50 (Rattus norvegicus [7]): 23.9 mg/kg; ED50 (Rattus norvegicus [8]): 18.2 mg/kg; ED50 (Rattus norvegicus [9]): 9.4 mg/kg
O=C(O)c1cc(NC(=O)c2cc(O)cc(O)c2)cc(C(=O)O)c1,90.2 mg/kg,,,inactive,
N#Cc1ccc(C(=O)Nc2cccc(C(=O)O)c2C(=O)O)cc1,135 mg/kg,15.8 mg/kg,,,
N#Cc1ccc(C(=O)Nc2cc(C(=O)O)ccc2C(=O)O)cc1,26.8 mg/kg,1.5 mg/kg,,,
O=C(O)c1cc(NC(=O)c2ccc(C(F)(F)F)cc2)cc(C(=O)O)c1,,,inactive,inactive,
O=C(O)c1cc(NC(=O)c2cccc(Cl)c2)cc(C(=O)O)c1,,,inactive,inactive,
O=C(Nc1cccc(-c2nn[nH]n2)c1)c1cccc(-c2nn[nH]n2)c1,15.8 mg/kg,1.6 mg/kg,,,
N#Cc1ccc(C(=O)Nc2cc(C(N)=O)cc(C(=O)O)c2)cc1,87.2 mg/kg,5.7 mg/kg,,,
O=C(O)c1ccc(C(=O)Nc2cc(C(=O)O)cc(C(=O)O)c2)cc1,32.2 mg/kg,2.1 mg/kg,,,
